pIC50: −log10 of the molar value.
Key:
LNCaP = test: Cytotoxicity against human LNCAP cells assessed as cell viability after 2 days by cell counting method; format: functional, cell-based; conditions: 48 h
Procedure, shortened: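 LNCap cells were grown in RPMI1640 with 10% FBS and penicillin/streptomycin at 37 °C in 5% CO2. They were seeded at 4 × 10³ cells/well, left 24 h, then exposed to compounds for 2 days. Viability was read by CCK-8 absorbance, in triplicate.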

[1] = AUC (0 to infinity) in Sprague-Dawley rat at 2.5 mg/kg, iv; format: ADME, organism-based; parameters: time infinity, dose 2.5 mg/kg, route intravenous; conditions: plasma
Procedure, shortened: (§1)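 Male Sprague-Dawley rats, n = 3 per route, were given 2.5 mg/kg by either intravenous or oral dosing. Plasma concentration–time profiles were followed, and PK parameters were derived from them, with AUC taken over 0–72 h and also to infinity.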

CYP3A4 = CYP3A4 (Homo sapiens, UniProt P08684); test: Inhibition of human recombinant CYP3A4 using dibenzylfluorescein as substrate at 10 uM preincubated for 20 mins prior to enzyme/substrate addition measured after 20 mins by fluorometric assay relative to control; format: ADME; conditions: recombinant CYP3A4, probe dibenzylfluorescein
Procedure, shortened: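 Vivid fluorometric kit. Compounds were in acetonitrile, with an acetonitrile vehicle control. NADP-regenerating system (1.0 mM NADP+, 3.3 mM glucose-6-phosphate, 3.3 mM MgCl2, 0.4 U/mL G6PDH in 10 mM KPO4, pH 8.0) was preincubated with compound at 37 °C for 20 min. Then 0.5 pmol recombinant human CYP3A4 plus dibenzylfluorescein was added, 20 min, and the reaction was stopped. Background had enzyme/substrate added after the stop. Fluorescein read at ex 485/em 530 nm.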

[2] = Elimination half life in Sprague-Dawley rat at 2.5 mg/kg, po; format: ADME, organism-based; parameters: dose 2.5 mg/kg, route oral; conditions: in vivo, read-out: beta t1/2 (converted); procedure, shortened: as §1
[3] = Volume of distribution at steady state in Sprague-Dawley rat at 2.5 mg/kg, iv; format: ADME, organism-based; parameters: dose 2.5 mg/kg, route intravenous; conditions: in vivo, read-out: Vdss; procedure, shortened: as §1
CYP2D6 = CYP2D6 (Homo sapiens, UniProt P10635); test: Inhibition of CYP2D6 (unknown origin) at 10 uM relative to control; format: ADME
[4] = Mean residence time in Sprague-Dawley rat at 2.5 mg/kg, po; format: ADME, organism-based; parameters: dose 2.5 mg/kg, route oral; conditions: in vivo; procedure, shortened: as §1
[5] = Metabolic stability in rat liver microsomes assessed as compound remaining at […] after 1 hr; format: ADME, Microsome; conditions: read-out: Stability
[6] = Cmax in Sprague-Dawley rat at 2.5 mg/kg, po; format: ADME, organism-based; parameters: dose 2.5 mg/kg, route oral; conditions: in vivo; procedure, shortened: as §1
[7] = Octanol-water partition coefficient, log P of the compound by pH-metric method; format: physicochemical
[8] = Tmax in Sprague-Dawley rat at 2.5 mg/kg, po; format: ADME, organism-based; parameters: dose 2.5 mg/kg, route oral; conditions: in vivo; procedure, shortened: as §1
[9] = AUC (0 to infinity) in Sprague-Dawley rat at 2.5 mg/kg, po; format: ADME, organism-based; parameters: time infinity, dose 2.5 mg/kg, route oral; conditions: plasma; procedure, shortened: as §1
[10] = Mean residence time in Sprague-Dawley rat at 2.5 mg/kg, iv; format: ADME, organism-based; parameters: dose 2.5 mg/kg, route intravenous; conditions: in vivo; procedure, shortened: as §1
[11] = AUC (0 to 72 hrs) in Sprague-Dawley rat at 2.5 mg/kg, iv; format: ADME, organism-based; parameters: time < 72 hr, dose 2.5 mg/kg, route intravenous; conditions: plasma; procedure, shortened: as §1
[12] = Permeability of the compound at pH 7.4 at 500 uM after 16 hrs by PAMPA; format: ADME; conditions: pH 7.4, 16 h
Procedure, shortened: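 PAMPA: the donor solution was diluted from a 1 mM DMSO stock into system buffer at pH 7.4. Lipid solution was applied to each filter membrane, and the receiver side held acceptor sink buffer. The plates were incubated 16 h at room temperature. Donor and receiver sides were analysed by UV spectrometry, and donor initial concentration was also measured.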

Androgen receptor = biological target: T1, Androgen receptor (Homo sapiens, UniProt P10275); test: Inhibition of androgen receptor in human LNCAP cells after 1 day by luciferase reporter gene assay; format: cell-based
T1 sequence (P10275 whole entry): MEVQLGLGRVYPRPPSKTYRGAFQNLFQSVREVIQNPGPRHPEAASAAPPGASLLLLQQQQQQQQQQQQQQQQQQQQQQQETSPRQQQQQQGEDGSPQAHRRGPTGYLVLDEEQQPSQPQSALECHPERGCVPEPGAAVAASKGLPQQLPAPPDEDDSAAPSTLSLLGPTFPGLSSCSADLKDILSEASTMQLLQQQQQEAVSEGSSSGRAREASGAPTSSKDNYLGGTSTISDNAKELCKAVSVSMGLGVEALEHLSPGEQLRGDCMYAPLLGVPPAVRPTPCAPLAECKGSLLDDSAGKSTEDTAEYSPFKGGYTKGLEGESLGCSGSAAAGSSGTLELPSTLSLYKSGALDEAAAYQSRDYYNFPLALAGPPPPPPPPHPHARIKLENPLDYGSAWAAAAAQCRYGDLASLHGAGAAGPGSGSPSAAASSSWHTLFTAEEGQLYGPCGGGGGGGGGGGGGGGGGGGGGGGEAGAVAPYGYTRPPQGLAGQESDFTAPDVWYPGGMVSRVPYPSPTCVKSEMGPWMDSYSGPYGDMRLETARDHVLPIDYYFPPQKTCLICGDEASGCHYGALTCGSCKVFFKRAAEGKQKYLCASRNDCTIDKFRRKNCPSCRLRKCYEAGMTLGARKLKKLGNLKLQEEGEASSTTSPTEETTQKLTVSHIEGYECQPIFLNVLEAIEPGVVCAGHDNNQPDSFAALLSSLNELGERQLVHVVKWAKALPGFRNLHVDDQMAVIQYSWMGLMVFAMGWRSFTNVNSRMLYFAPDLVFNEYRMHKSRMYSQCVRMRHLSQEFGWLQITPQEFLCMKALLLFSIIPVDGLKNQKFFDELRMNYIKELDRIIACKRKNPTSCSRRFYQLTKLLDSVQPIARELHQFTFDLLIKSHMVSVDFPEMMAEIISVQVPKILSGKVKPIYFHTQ

[13] = Elimination half life in Sprague-Dawley rat at 2.5 mg/kg, iv; format: ADME, organism-based; parameters: dose 2.5 mg/kg, route intravenous; conditions: in vivo, read-out: beta t1/2 (converted); procedure, shortened: as §1
[14] = AUC (0 to 72 hrs) in Sprague-Dawley rat at 2.5 mg/kg, po; format: ADME, organism-based; parameters: time < 72 hr, dose 2.5 mg/kg, route oral; conditions: plasma; procedure, shortened: as §1
[15] = Oral bioavailability in Sprague-Dawley rat at 2.5 mg/kg; format: ADME, organism-based; conditions: in vivo; procedure, shortened: as §1
[16] = Blood clearance in Sprague-Dawley rat at 2.5 mg/kg, iv; format: ADME, organism-based; parameters: dose 2.5 mg/kg, route intravenous; procedure, shortened: as §1

Chain of CYP2D6 (P10635 whole entry): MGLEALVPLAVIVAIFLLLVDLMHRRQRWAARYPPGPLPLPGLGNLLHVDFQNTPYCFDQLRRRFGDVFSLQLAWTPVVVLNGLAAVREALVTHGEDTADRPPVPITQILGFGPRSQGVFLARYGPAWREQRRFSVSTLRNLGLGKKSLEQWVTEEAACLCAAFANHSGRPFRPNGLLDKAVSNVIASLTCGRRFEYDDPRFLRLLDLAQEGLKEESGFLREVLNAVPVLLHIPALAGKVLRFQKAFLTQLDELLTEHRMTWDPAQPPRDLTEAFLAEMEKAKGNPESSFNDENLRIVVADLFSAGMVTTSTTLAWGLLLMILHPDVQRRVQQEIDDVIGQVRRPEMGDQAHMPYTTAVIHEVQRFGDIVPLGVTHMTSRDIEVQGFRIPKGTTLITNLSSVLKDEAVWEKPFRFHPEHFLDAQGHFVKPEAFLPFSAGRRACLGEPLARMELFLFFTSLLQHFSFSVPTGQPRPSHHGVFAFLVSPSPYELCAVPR
Chain of CYP3A4 (P08684 whole entry): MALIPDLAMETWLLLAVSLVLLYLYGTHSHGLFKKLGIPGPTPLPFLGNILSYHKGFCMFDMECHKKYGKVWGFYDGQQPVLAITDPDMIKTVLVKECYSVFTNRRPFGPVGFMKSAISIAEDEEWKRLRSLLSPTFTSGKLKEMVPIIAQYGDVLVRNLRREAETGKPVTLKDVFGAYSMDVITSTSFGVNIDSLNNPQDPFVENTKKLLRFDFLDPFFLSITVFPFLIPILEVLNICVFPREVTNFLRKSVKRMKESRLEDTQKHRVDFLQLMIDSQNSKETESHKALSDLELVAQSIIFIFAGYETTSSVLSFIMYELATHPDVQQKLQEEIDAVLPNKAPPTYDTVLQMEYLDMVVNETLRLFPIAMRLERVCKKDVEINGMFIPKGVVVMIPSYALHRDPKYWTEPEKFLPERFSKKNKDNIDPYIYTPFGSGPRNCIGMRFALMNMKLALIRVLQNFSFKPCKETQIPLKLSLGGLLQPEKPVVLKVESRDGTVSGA

## CCS(=O)(=O)Nc1cccc(-c2cc(=O)n(-c3ccc(Cl)c(Cl)c3)nc2C)c1
LNCaP
  pIC50: 4.94
[1]
  AUC(0-inf): 29800 ng·h/mL
CYP3A4
  inhibition at 20 min, 10 µM: 6.7%
[2]
  half-life: 21.6 h
[3]
  Vd: 2.25 L/kg
CYP2D6
  inhibition at 10 µM: 0%
[4]
  MRT: 34.9 h
[5]
  remaining at 1 h: > 99%
[6]
  Cmax: 767 ng/mL
[7]
  logP: 3.82
[8]
  Tmax: 10.3 h
[9]
  AUC(0-inf): 30500 ng·h/mL
[10]
  MRT: 26.9 h
[11]
  AUC(0-t) at 72 h: 27500 ng·h/mL
[12]
  permeability: permeable
Androgen receptor
  pIC50: 5.58
[13]
  half-life: 19.2 h
[14]
  AUC(0-t) at 72 h: 26800 ng·h/mL
[15]
  bioavailability: 102%
[16]
  clearance: 1.41 mL/min/kg

## CCS(=O)(=O)Nc1cccc(-c2cc(=O)n(-c3cc(Cl)cc(Cl)c3)nc2C)c1
LNCaP
  pIC50: 4.64
Androgen receptor
  pIC50: 4.88

## CC(O)(CS(=O)(=O)c1ccc(F)cc1)C(=O)Nc1ccc(C#N)c(C(F)(F)F)c1 (centres undefined) [BICALUTAMIDE]
LNCaP
  pIC50: 4.62

## CCS(=O)(=O)Nc1cccc(-c2cc(=O)n(-c3ccc(F)c(Cl)c3)nc2C)c1
LNCaP
  pIC50: 4.57
Androgen receptor
  pIC50: 5.29

## CCS(=O)(=O)Nc1cccc(-c2cc(=O)n(-c3ccc(C#N)cc3)nc2C)c1
LNCaP
  pIC50: 4.41
Androgen receptor
  pIC50: 5.20

## CCS(=O)(=O)Nc1cccc(-c2cc(=O)n(-c3ccc4ccccc4c3)nc2C)c1
LNCaP
  pIC50: 4.74
Androgen receptor
  pIC50: 5.01
